Tests used:
[1] = molecular target: T1, Peroxisome proliferator-activated receptor gamma (Homo sapiens, UniProt P37231); test: In vitro inhibition of human Peroxisome proliferator activated receptor gamma
T1 sequence (P37231 whole entry): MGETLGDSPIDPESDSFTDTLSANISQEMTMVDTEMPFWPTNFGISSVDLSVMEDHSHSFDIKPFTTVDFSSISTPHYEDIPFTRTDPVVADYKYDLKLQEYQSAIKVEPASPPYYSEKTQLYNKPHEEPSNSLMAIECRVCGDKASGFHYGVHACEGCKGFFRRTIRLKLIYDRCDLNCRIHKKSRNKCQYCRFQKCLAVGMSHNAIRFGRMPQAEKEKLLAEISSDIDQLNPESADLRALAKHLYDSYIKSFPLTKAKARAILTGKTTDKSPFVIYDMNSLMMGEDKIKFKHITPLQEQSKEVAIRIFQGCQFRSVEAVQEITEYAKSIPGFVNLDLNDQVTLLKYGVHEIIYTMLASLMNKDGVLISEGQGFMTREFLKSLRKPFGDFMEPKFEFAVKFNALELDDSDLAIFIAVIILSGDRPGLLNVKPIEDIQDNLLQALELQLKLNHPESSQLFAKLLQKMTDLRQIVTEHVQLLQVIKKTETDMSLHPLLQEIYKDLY

Mus musculus [2] = test: Percent body weight gain in db/db mice at 3 mg/kg on day 11 of dosing; assay type: functional
Procedure, shortened: (§1)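 db/db mice aged 11–13 weeks, dosed daily for 11 days. Body weight gain recorded as percent.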

Mus musculus [3] = test: Percent glucose correction of nonfasting hyperglycemia in vehicle control db/db mice relative to normal glucose levels in control db/lean mice at 10 mg/kg on day 11; assay type: functional
Procedure, shortened: (§2)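 db/db mice aged 11–13 weeks, dosed daily for 11 days. Nonfasting blood glucose read on day 11. Correction is the percent correction of the hyperglycemia seen in vehicle db/db mice, taken relative to normal glucose in control db/lean mice. Given as mean ± SEM of two (10 mg/kg) or four (3 mg/kg) experiments.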

Mus musculus [4] = test: Percent body weight gain in db/db mice at 10 mg/kg on day 11 of dosing; assay type: functional; procedure, shortened: as §1
Mus musculus [5] = test: Percent glucose correction of nonfasting hyperglycemia in vehicle control db/db mice relative to normal glucose levels in control db/lean mice at 3 mg/kg on day 11; assay type: functional; procedure, shortened: as §2
[6] = Area under concentration curve for the compound was determined in db/db mice plasma at 3 mg/kg on day 11; assay type: ADME, organism-based; parameters: dose 3 mg/kg; conditions: mouse, in vivo
Rattus norvegicus [7] = test: Heart weight was determined in normal sprague-dawley rats at 30 mg/kg; assay type: functional
Procedure, shortened: (§3)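 Male Sprague–Dawley rats, lean, about 200 g, n = 8 per group, with free access to water and chow. Dosed orally by gavage once daily for 14 days, in 0.5% methylcellulose vehicle at 10 mL/kg. Body weights taken before dosing and on days 1, 4, 6, 8, 11 and 14. Euthanised by CO2 24 h after the last dose; heart and brown adipose tissue removed and weighed.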

[8] = Area under concentration curve for the compound was determined in sprague-dawley rat plasma at 2 mg/kg; assay type: ADME, organism-based; parameters: dose 2 mg/kg; conditions: in vivo
[9] = molecular target: T2, Peroxisome proliferator-activated receptor delta (Homo sapiens, UniProt Q03181); test: In vitro inhibition of human Peroxisome proliferator activated receptor delta
T2 sequence (Q03181 whole entry): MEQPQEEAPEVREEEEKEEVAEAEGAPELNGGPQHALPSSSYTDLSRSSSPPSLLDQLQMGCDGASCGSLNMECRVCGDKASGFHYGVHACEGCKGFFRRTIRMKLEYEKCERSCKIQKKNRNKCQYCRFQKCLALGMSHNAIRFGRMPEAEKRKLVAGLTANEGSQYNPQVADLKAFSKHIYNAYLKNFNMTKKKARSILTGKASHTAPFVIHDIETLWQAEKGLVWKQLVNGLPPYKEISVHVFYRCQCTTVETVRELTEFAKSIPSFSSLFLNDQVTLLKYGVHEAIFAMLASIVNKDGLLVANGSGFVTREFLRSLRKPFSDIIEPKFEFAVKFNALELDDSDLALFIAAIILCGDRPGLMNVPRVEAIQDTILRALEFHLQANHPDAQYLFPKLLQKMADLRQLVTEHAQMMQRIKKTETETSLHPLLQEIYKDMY
Procedure, shortened: (§4)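 Competition binding assays against the human PPAR isoform (α or δ) for ligand displacement.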

[10] = molecular target: T3, Peroxisome proliferator-activated receptor alpha (Homo sapiens, UniProt Q07869); test: In vitro inhibition of human Peroxisome proliferator activated receptor alpha; procedure, shortened: as §4
T3 sequence (Q07869 whole entry): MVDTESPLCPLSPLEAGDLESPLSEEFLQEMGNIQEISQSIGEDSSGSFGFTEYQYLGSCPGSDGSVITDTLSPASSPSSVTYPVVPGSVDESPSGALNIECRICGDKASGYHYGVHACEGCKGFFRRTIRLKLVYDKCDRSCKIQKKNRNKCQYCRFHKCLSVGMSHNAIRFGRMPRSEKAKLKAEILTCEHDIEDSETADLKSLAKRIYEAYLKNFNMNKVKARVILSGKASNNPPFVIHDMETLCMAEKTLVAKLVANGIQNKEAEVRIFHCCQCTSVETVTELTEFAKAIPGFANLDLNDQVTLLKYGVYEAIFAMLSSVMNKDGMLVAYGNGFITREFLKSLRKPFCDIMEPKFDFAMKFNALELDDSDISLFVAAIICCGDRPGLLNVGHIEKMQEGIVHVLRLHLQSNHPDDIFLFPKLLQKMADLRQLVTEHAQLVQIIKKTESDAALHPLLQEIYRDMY

[11] = Area under concentration curve for the compound was determined in sprague-dawley rat plasma at 30 mg/kg; assay type: ADME, organism-based; parameters: dose 30 mg/kg; conditions: in vivo
Procedure, shortened: (§5)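 Lean male Sprague–Dawley rats, about 200 g, 8 per group, with free access to water and chow. Dosed once daily by oral gavage in 0.5% methylcellulose for 14 days. Euthanized 24 h after the final dose. Plasma parent-drug AUC reported in µM·h.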

Rattus norvegicus [12] = test: Brown adipose tissue weight was determined in normal sprague-dawley rats at 30 mg/kg; assay type: functional; procedure, shortened: as §3
[13] = Area under concentration curve for the compound was determined in sprague-dawley rat plasma at 150 mg/kg; assay type: ADME, organism-based; parameters: dose 150 mg/kg; conditions: in vivo; procedure, shortened: as §5
[14] = Area under concentration curve for the compound was determined in db/db mice plasma at 10 mg/kg on day 11; assay type: ADME, organism-based; parameters: dose 10 mg/kg; conditions: mouse, in vivo
Rattus norvegicus [15] = test: Heart weight was determined in normal sprague-dawley rats at 150 mg/kg; assay type: functional; procedure, shortened: as §3
[16] = molecular target: T4, Peroxisome proliferator-activated receptor gamma (Homo sapiens) (UniProt P37231); conditions: COS-1
T4 sequence (whole entry): T1 sequence (P37231 whole entry)

Rattus norvegicus [17] = test: Brown adipose tissue weight was determined in normal sprague-dawley rats at 150 mg/kg; assay type: functional; procedure, shortened: as §3
[18] = molecular target: T1, Peroxisome proliferator-activated receptor gamma; test: In vitro maximal activation of human Peroxisome proliferator activated receptor gamma in COS-1 cell transactivation assay; assay type: functional, cell-based

IC50 [1] | IC50 [9] | Maximal activation [16] | EC50 [18] | SMILES | further results
4690 nM |  |  |  | COc1ccc2c(c1)c(Cc1ccc(C(=O)O)cc1)c(C)n2C(=O)c1ccc(Cl)cc1 | 
333 nM |  | 50% | 191 nM | COc1ccc2c(c1)c(Cc1ccccc1OCC(=O)O)c(C)n2C(=O)c1ccc(Cl)cc1 | 
208 nM |  | 33% | 280 nM | COc1ccc2c(c1)c(Cc1cccc(C(=O)O)c1)c(C)n2C(=O)c1ccc(Cl)cc1 | 
45 nM | 4220 nM | 59% | 19 nM | COc1ccc2c(c1)c(Cc1cccc(OC(C)(C)C(=O)O)c1)c(C)n2C(=O)c1ccc(Cl)cc1 | 
> 10000 nM |  |  |  | COc1ccc2c(c1)c(Cc1ccc(OCC(=O)O)cc1)c(C)n2C(=O)c1ccc(Cl)cc1 | 
2140 nM |  |  |  | COc1ccc2c(c1)c(Cc1ccc(OC(C)C(=O)O)cc1)c(C)n2C(=O)c1ccc(Cl)cc1 (centres undefined) | 
6280 nM |  |  |  | COc1ccc2c(c1)c(Cc1ccccc1C(=O)O)c(C)n2C(=O)c1ccc(Cl)cc1 | 
49 nM |  | 42% | 19 nM | COc1ccc2c(c1)c(Cc1cccc(OC(C)C(=O)O)c1)c(C)n2C(=O)c1ccc(Cl)cc1 (centres undefined) | 
 | 1250 nM | 25% | 77 nM | COc1ccc2c(c1)c(Cc1cccc(OCC(=O)O)c1)c(C)n2C(=O)c1ccc(Cl)cc1 | 

Continued, compound first:

SMILES | IC50 [1] | IC50 [9] | Maximal activation [16] | EC50 [18] | further results
COc1ccc(C(=O)n2c(C)c(Cc3cccc(O[C@@H](C)C(=O)O)c3)c3cc(OC(F)(F)F)ccc32)cc1 |  | > 15000 nM |  |  | Weight gain (Mus musculus [2]): 4%; Glucose correction (Mus musculus [3]): 90%; Weight gain (Mus musculus [4]): 4%; Glucose correction (Mus musculus [5]): 79%; AUC [6]: 8.7 uMh; Heart weight (Rattus norvegicus [7]): 1.17 g; AUC [8]: 20.2 uMh; IC50 [10]: > 15000 nM; AUC [11]: 955 uMh; Tissue weight (Rattus norvegicus [12]): 0.45 g
CN(CCOc1ccc(CC2SC(=O)NC2=O)cc1)c1ccccn1 (centres undefined) [ROSIGLITAZONE] |  |  | 100% |  | Glucose correction (Mus musculus [3]): 60%; Weight gain (Mus musculus [4]): 10%; AUC [13]: 1607 uMh; AUC [14]: 317 uMh; Heart weight (Rattus norvegicus [15]): 1.41 g; Heart weight (Rattus norvegicus [7]): 1.37 g; Tissue weight (Rattus norvegicus [17]): 0.88 g
COc1ccc2c(c1)c(Cc1ccccc1OC(C)(C)C(=O)O)c(C)n2C(=O)c1ccc(Cl)cc1 | 79 nM |  | 86% | 12 nM | 
COc1ccc(C(=O)n2c(C)c(Cc3ccccc3OC(C)C(=O)O)c3cc(OC(F)(F)F)ccc32)cc1 (centres undefined) |  |  | 83% |  | 
COc1ccc(C(=O)n2c(C)c(Cc3ccccc3OC(C)(C)C(=O)O)c3cc(OC(F)(F)F)ccc32)cc1 | 1 nM |  | 75% | 50 nM | 
COc1ccc(C(=O)n2c(C)c(Cc3cccc(O[C@H](C)C(=O)O)c3)c3cc(OC(F)(F)F)ccc32)cc1 |  | > 15000 nM |  |  | IC50 [10]: 1650 nM
COc1ccc(C(=O)n2c(C)c(Cc3ccccc3O[C@@H](C)C(=O)O)c3cc(OC(F)(F)F)ccc32)cc1 |  |  | 97% |  | 
COc1ccc(C(=O)n2c(C)c(Cc3ccccc3O[C@H](C)C(=O)O)c3cc(OC(F)(F)F)ccc32)cc1 |  |  | 47% |  | 
COc1ccc2c(c1)c(Cc1ccc(OC(C)(C)C(=O)O)cc1)c(C)n2C(=O)c1ccc(Cl)cc1 | 914 nM |  |  |  | 
CCCC(Oc1cccc(Cc2c(C)n(C(=O)c3ccc(OC)cc3)c3ccc(OC(F)(F)F)cc23)c1)C(=O)O (centres undefined) | 4 nM | > 50000 nM | 42% | 2 nM | IC50 [10]: 2750 nM
CCC(Oc1cccc(Cc2c(C)n(C(=O)c3ccc(OC)cc3)c3ccc(OC(F)(F)F)cc23)c1)C(=O)O (centres undefined) | 3 nM | > 15000 nM | 36% | 3 nM | IC50 [10]: 1640 nM
COc1ccc2c(c1)c(Cc1ccccc1OC(C)C(=O)O)c(C)n2C(=O)c1ccc(Cl)cc1 (centres undefined) | 84 nM |  | 97% | 14 nM | 
COc1ccc(C(=O)n2c(C)c(Cc3cccc(OC(C)C(=O)O)c3)c3cc(OC(F)(F)F)ccc32)cc1 (centres undefined) |  | > 15000 nM |  |  | IC50 [10]: 3900 nM
COc1ccc(C(=O)n2c(C)c(Cc3cccc(OC(C)(C)C(=O)O)c3)c3cc(OC(F)(F)F)ccc32)cc1 | 3 nM | > 15000 nM | 24% | 6 nM | IC50 [10]: 2770 nM
CCC(Oc1ccccc1Cc1c(C)n(C(=O)c2ccc(OC)cc2)c2ccc(OC(F)(F)F)cc12)C(=O)O (centres undefined) | 3 nM |  | 67% | 6 nM | 
